Results from paper PMC3516907 (ChemMedChem, 2010).

Key:
ER in MCF7 cells = test: ER degradation in MCF7 cells by immunofluorescence; assay type: cell-based, human
Outline: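 MCF7 cells were grown on ethanol/UV-sterilised coverslips for 24 h, then switched to phenol-red-free RPMI with 5% charcoal/dextran-treated FBS. Compounds were diluted in this medium from a DMSO vehicle and applied for 48 h. Cells were fixed in 4% PFA, permeabilised with 0.2% Triton X-100, and blocked in 10% goat serum/0.1% BSA in PBST. Staining used anti-ER with an Alexa Fluor 488 secondary and DAPI mounting, imaged by inverted fluorescence microscopy.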

[1] = system: endogenous ER in MCF7 breast cancer cells; test: ER degradation in MCF7 cells by western blotting; assay type: cell-based, human; details: with/without proteasome inhibitor epoxomicin (Fig 3B)
Outline: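 MCF7 cells at 70% confluence, held at least 24 h in RPMI with 5% charcoal-dextran FBS, were treated 48 h (DMSO vehicle). Lysis was 1 h on ice in Tris/NaCl/NP40/Triton X-100 buffer with protease inhibitors, with Bradford protein assay. Equal protein ran on 10% SDS-PAGE and was blotted to PVDF. Anti-ER was applied overnight at 4°C, secondary 1 h at room temperature. Detection was ECL/film, reprobed for β-actin loading.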

C[C@]12CC[C@@H]3c4ccc(O)cc4CC[C@H]3[C@@H]1CC[C@@H]2O [E2, 17β-estradiol]
ER signal by immunofluorescence on co-treatment with epoxomicin (ER in MCF7 cells; 48h, 25 μM PROTACs or 10 nM E2 plus epoxomicin (Fig 3A bottom row)): blocked by co-treatment with epoxomicin
proteasome dependence of ER degradation (western blot) [1]: confirmed via western blotting

-Leu-Ala-Pro^OHTyr-Ile-Bzl [PROTAC 24]
ER signal (green, FITC) by immunofluorescence vs DMSO control (ER in MCF7 cells; 48h treatment, 25 μM PROTACs, 10 nM E2 (Fig 3A top row)): attenuation of ER signal (green) was observed
proteasome dependence of ER degradation (western blot) [1]: confirmed via western blotting
